Legend:
MOLT-4 [1] = test: Cell culture cytotoxicity of MOLT-4 T-cell leukemia cells; assay type: functional, Homo sapiens
How it was run: (§1)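 SW480 or MOLT-4 cells grown in folic acid-free RPMI 1640 supplemented with 10 nM (6R,S)-5-formyltetrahydrofolic acid and 10% charcoal-dialyzed FBS. Continuous 72 h drug exposure, growth read by MTT tetrazolium dye reduction. Reported as the concentration halving growth rate.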

MCF7 [2] = test: Cell culture cytotoxicity of MCF-7 breast adenocarcinoma cells; assay type: functional, Homo sapiens
How it was run: (§2)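 MCF-7 cells kept in folic acid-free RPMI 1640 with 10 nM (6R,S)-5-formyltetrahydrofolic acid as sole folate plus 10% charcoal-dialyzed FBS. MTT dye-reduction assay after continuous drug exposure for 96 h. Value is the concentration giving 50% reduction in growth rate.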

SW480 [3] = test: Cell culture cytotoxicity of SW480 colon adenocarcinoma cells; assay type: functional, Homo sapiens; how it was run: as §1
[4] = Velocity compared to a control 50 uM aminopterin run on each test; assay type: ADME
How it was run: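 Substrate activity toward partially purified hog liver folylpolyglutamate synthetase. Velocity expressed as percent of a 50 µM aminopterin control included in every run.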

Thymidylate synthase [5] = biological target: T1, Thymidylate synthase (Homo sapiens, UniProt P04818); test: Inhibition of purified human thymidylate synthase (TS) isolated from an Escherichia coli harboring a plasmid with thy A gene cloned from SV40 transformed human fibroblast cells; assay type: cell-free
How it was run: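 Purified recombinant human TS, expressed in E. coli from a thyA gene cloned from SV40-transformed human fibroblasts. Inhibition was measured by a modified tritium-release assay. Ki was estimated by treating compounds as tight-binding noncompetitive inhibitors.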

MCF7 [6] = test: Cell culture cytotoxicity (CCCT) of MCF-7 breast adenocarcinoma cells; assay type: functional, Homo sapiens; how it was run: as §2
[7] = Ratio of relative velocity to that of the Michaelis constant
Thymidylate synthase [8] = biological target: T1, Thymidylate synthase; test: Inhibition of purified human thymidylate synthase isolated from an Escherichia coli harboring thy A gene cloned from SV40 transformed human fibroblast cells; assay type: cell-free
Sus scrofa = species: Sus scrofa; settings: Liver
MOLT-4 [9] = biological target: MOLT-4
Thymidylate synthase [10] = biological target: T1, Thymidylate synthase; test: Inhibitory activity against thymidylate synthase (TS); settings: read-out: I50
SW480 [11] = test: Cell culture cytotoxicity of SW480 colon adenocarcinoma cells.; assay type: functional, Homo sapiens; how it was run: as §1
MOLT-4 [12] = test: Inhibition constant against the transport of [3H]- methotrexate (MTX) by MOLT-4 T-cell; assay type: functional, Homo sapiens
How it was run: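 Uptake of [3H]methotrexate, a substrate of the reduced folate carrier, into MOLT-4 T-cell leukemia cells measured with and without compound. Inhibition constant derived against this transport.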

T1 sequence (P04818 whole entry): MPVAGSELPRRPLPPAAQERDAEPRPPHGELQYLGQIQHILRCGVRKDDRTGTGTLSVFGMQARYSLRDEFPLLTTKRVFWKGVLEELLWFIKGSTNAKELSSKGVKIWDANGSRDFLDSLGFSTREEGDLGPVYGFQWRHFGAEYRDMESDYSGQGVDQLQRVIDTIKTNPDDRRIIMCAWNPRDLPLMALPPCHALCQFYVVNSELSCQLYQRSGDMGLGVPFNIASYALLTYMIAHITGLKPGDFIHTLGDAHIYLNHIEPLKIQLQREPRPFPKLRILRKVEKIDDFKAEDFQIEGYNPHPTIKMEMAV

Compound	Vm rel [4]	CCCT (MCF7 [2])	CCCT (SW480 [3])	also measured
Nc1nc(O)c2c(n1)CCc1ccc(S(=O)(=O)Nc3ccc(C(=O)N[C@@H](CCC(=O)O)C(=O)O)cc3)cc1-2	115%	0.65 µM	7.9 µM	CCCT (MOLT-4 [1]): 2.4 µM
Nc1nc(O)c2c(ccc3ccc(Br)cc32)n1				Ki (Thymidylate synthase [5]): 20 nM; CCCT (MCF7 [6]): 10 µM
C#CCN(c1ccc(C(=O)N[C@@H](CCC(=O)O)C(=O)O)cc1)S(=O)(=O)c1ccc2c(c1)CCc1nc(N)nc(O)c1-2		>50 µM	>50 µM	CCCT (MOLT-4 [1]): >50 µM
Cc1nc2ccc3ccc(S(=O)(=O)Nc4ccc(C(=O)N[C@@H](CCC(=O)O)C(=O)O)cc4)cc3c2c(=O)[nH]1	185%			V/K [7]: 59.6; Ki (Thymidylate synthase [8]): 5.5 nM
Cc1nc(O)c2c(ccc3ccc(S(=O)(=O)Nc4ccc(C(=O)N[C@@H](CCC(=O)O)C(=O)O)cc4)cc32)n1		0.07 µM	2.4 µM	CCCT (MOLT-4 [1]): 0.12 µM; Km (Sus scrofa): 3.11 µM; Ki (MOLT-4 [9]): 4900 nM
Cc1nc(O)c2c(ccc3c(S(=O)(=O)Nc4ccc(C(=O)N[C@@H](CCC(=O)O)C(=O)O)cc4)cccc32)n1		50 µM	>100 µM	Vel rem [4]: 55.2%
Cc1nc(O)c2c(n1)CCc1ccc(S(=O)(=O)Nc3ccc(C(=O)N[C@@H](CCC(=O)O)C(=O)O)cc3)cc1-2	109%	0.65 µM	4.1 µM	CCCT (MOLT-4 [1]): 0.2 µM
Nc1nc(O)c2c(ccc3cc(S(=O)(=O)Nc4ccc(C(=O)N[C@@H](CCC(=O)O)C(=O)O)cc4)c(Br)cc32)n1		>50 µM		Ki (Thymidylate synthase [5]): 16400 nM; CCCT (SW480 [11]): >50 µM; Inhibition (MOLT-4 [12]): 45%
Nc1nc(O)c2c(ccc3ccc(NS(=O)(=O)c4ccc(C(=O)N[C@@H](CCC(=O)O)C(=O)O)cc4)cc32)n1				Ki (Thymidylate synthase [5]): 100 nM; CCCT (SW480 [11]): >100 µM; Inhibition (MOLT-4 [12]): 42%
Nc1nc(O)c2c(n1)CCc1ccccc1-2		>100 µM		
Cc1nc(O)c2c(n1)CCc1ccccc1-2		>100 µM		
Cc1nc(O)c2c(ccc3ccccc32)n1		>100 µM		
Cc1nc(O)c2c(n1)CCc1ccc(S(=O)(=O)N(C)c3ccc(C(=O)N[C@@H](CCC(=O)O)C(=O)O)cc3)cc1-2		>50 µM	>50 µM	

Now from value to molecule, other results behind:

Vm rel [4]	Compound	CCCT (MCF7 [2])	CCCT (SW480 [3])	also measured
28.9%	Nc1nc(O)c2c(n1)CCc1cc(Br)c(S(=O)(=O)Nc3ccc(C(=O)N[C@@H](CCC(=O)O)C(=O)O)cc3)cc1-2	>100 µM	>100 µM	
102%	Nc1nc(O)c2c(n1)CCc1cc(S(=O)(=O)Nc3ccc(C(=O)N[C@@H](CCC(=O)O)C(=O)O)cc3)ccc1-2	25 µM		

From ChEMBL document CHEMBL1126944, “Benzoquinazoline inhibitors of thymidylate synthase: enzyme inhibitory activity and cytotoxicity of some sulfonamidobenzoylglutamate and related derivatives” (J Med Chem, 1993)
